The nature of data set [1]: Plasma pharmacokinetics after single oral dose. It is filed as in vivo. The following applies: human, 150 mg.
For data set [2], the system named is healthy male subjects. In words: Laser-evoked potentials. It is filed as in vivo, human. A digest of the protocol:
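Crossover in 24 healthy CYP2D6 extensive/intermediate-metabolizer males: 4 double-blind, double-dummy single-dose periods with 6-day washouts. Back skin got topical 1% alcoholic capsaicin under occlusion for 25 min, then two CO2-laser rekindling sessions. Each session used ≥13 80-msec laser stimuli at the fixed individual pain-threshold intensity. Vertex EEG (Cz vs right mastoid, artifacts rejected) recorded predose and hourly to 8 h. Value is the N2-P2 amplitude difference vs placebo.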

Data set [3] has as its system healthy male subjects. The data set can be described thus: Safety and tolerability. It is filed as in vivo, human.
Data set [4] deals with healthy male subjects. The data set can be described thus: Postlaser pain visual analog scale. Particulars: all subjects. It is filed as in vivo, human. A digest of the protocol: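 Measured in the same capsaicin-pretreated back-skin sessions of the 4-period crossover (24 healthy males, double-blind, single doses, 6-day washout). Laser intensity was held at each subject's pain threshold, set on untreated skin during screening. After the laser stimuli, subjects rated pain on a 0–100 mm visual analog scale, expressed as %. Ratings were taken predose and hourly up to 8 h, compared against placebo.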

Data set [5] concerns healthy male subjects. The following applies: previous data in healthy subjects; cited from earlier work.

One may read the Tmax as the time at which the peak concentration occurs. Broadly, the Cmax is the highest concentration seen after dosing. For the molecule `CC(C)C[C@H](CN)CC(=O)O` [Pregabalin, pregabalin], in data set [1], the time of peak concentration (Tmax) stood at 1.08 h. For the same molecule, in data set [1] (mean Cmax, pregabalin 150 mg single oral dose), the Cmax came to 3480 ng/mL. Besides, the “Difference in LEP N2-P2 PtP amplitudes” value in the data set with healthy male subjects [2] (pregabalin 150 mg single dose vs placebo, all subjects (n = 24)) was “–3.30 μV”. For the same molecule, the “LEP N2-P2 PtP amplitude value” with healthy male subjects [2] (pregabalin 150 mg, overall, all subjects) turned out to be 26.7 μV. In addition, the “Subjects who reported TEAEs” value in the data set on healthy male subjects [3] (during treatment with pregabalin 150 mg) was 50%. In the data set on healthy male subjects [3] (pregabalin 150 mg (n = 24)), the “Any TEAE” value is given as 12 (50) No. (%), the Dizziness is on record as 6 (25) No. (%), the “Drug-related TEAE” value is 12 (50) No. (%) and the Fatigue was 4 (17) No. (%). For the same molecule, in the data set with healthy male subjects [3] (pregabalin 150 mg (n = 24)), the Headache is 0 No. (%), the Nausea is recorded as 1 (4) No. (%), the “Serious TEAE” value is reported as 0 No. (%) and the Somnolence is 1 (4) No. (%). For the same molecule, in the data set on healthy male subjects [3] (pregabalin 150 mg (n = 24)), the Vertigo is on record as 3 (13) No. (%). Besides, the “Difference in VAS pain” value in the data set with healthy male subjects [4] (pregabalin 150 mg vs placebo) is recorded as “–9.90%”. Further, the VAS pain score in the data set with healthy male subjects [4] (pregabalin 150 mg) stood at 36.6%. Besides, in the data set with healthy male subjects [5], the “Reductions in PtP amplitudes of LEPs maintained postdose” value was “more than six hours” and the “Start of reductions in PtP amplitudes of LEPs” value was “one to two hours postadministration”.

The values are drawn from paper PMC6217710 (Pain Medicine: The Official Journal of the American Academy …, 2018).
